# Sampled rows, rich in hits. Any-hit rate of the full collection: about 2.6%.
# SR-BI DiI inh – blocks mouse SR-BI lipid uptake from DiI-HDL; Q61009; ldlA[mSR-BI] CHO cells, DiI-HDL uptake fluorescence, 3 h; inhibition, % at 12.5 µM; hit rate 0.96% among 320,000; AID 488896;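 active = mean replicate inhibition of at least 70% and a set share of replicates each scoring 70 or more; inconclusive = meets just one of the two criteria; inactive = fails both criteria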;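 also: 0% = median of neutral control wells and 100% = median of positive control wells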
# Target sequence (Q61009 whole entry, looked up): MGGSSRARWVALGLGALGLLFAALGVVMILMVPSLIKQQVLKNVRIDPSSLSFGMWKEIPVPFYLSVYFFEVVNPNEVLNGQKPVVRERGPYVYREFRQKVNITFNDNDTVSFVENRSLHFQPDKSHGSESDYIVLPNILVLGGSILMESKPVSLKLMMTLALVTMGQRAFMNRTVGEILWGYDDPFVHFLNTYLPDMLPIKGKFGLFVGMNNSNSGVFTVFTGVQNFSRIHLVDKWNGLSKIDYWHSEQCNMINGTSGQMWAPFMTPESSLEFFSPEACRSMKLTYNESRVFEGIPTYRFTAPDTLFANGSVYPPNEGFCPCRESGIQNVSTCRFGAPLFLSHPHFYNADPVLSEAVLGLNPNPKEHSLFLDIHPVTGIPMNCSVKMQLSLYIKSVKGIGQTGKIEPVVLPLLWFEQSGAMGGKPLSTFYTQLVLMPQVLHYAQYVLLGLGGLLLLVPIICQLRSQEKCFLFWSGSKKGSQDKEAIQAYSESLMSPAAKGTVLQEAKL
# rRNA inh HTS – inhibitors of bacterial rRNA selective over humanized ribosomes | hit rate 1.6% among 350,000 | AID 720706 | E. coli WT GFP vs humanized-ribosome RFP mutants, fluorescence, 24 h; hits give low values; DMSO median 0, no signal -100 | GFP signal change (wild-type ribosome), % (concentration not given with the values);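 active = significant combined selectivity score with lowered wild-type GFP, culture density cut under 30%, mutant RFP and density less affected; inactive = any of these conditions unmet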
# Xi reactivation – reactivates the inactive X chromosome in mouse fibroblasts | XiGFP mouse fibroblasts, % GFP-positive cells imaging, 3 d; cells co-treated with 5-aza-dC sensitizer; scaled so ellipticine positive control = 100% | activation, % at 7.58 µM | hit rate 0.055% among 360,000 | AID 743238;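 active = mean normalized replicate activation at least 10% and every replicate at or above 10%; inconclusive = only one of the two criteria met; inactive = mean below 10% and not all replicates reach 10%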;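 also: 0% = median of on-plate neutral control wells and 100% = ellipticine 6 µM median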
#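 assay system = SV40-immortalized XiGFP fibroblast cells, line 68-5-11 | buffer or medium = DMEM plus 5-aza-dC sensitizer | doses = single-point pinned compound dosing | times = 3-day compound exposure, then 15 min fixation at room temperature | benchmarks = positive control ellipticine, 6 µM final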
# SR-BI uptake up – enhances SR-BI lipid uptake from DiI-HDL. activation, % at 12.5 µM. CHO ldlA[mSR-BI] cells, DiI-HDL uptake fluorescence, 3 h; 100 = double the neutral-control signal. hit rate 0.096% among 320,000;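 active = mean replicate activation of at least 60% and every replicate at or above 60%; inconclusive = mean or all-replicate condition met, but not both; inactive = mean below 60% and not all replicates reaching 60%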;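 also: 0% = median plate neutral-control signal and 100% = twice that signal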
#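 material = CHO ldlA[mSR-BI] cells | medium = Ham's F12 with 0.5% BSA, HEPES 25 mM, pH 7.4 | reagent = fluorescent DiI-HDL, 10 µg/mL final | compound dosing = single-point compound dose | incubation = 3 h, 37 °C | measured by = bottom-read fluorescence, 550/595 nm | measure = HDL uptake via cellular fluorescence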
# PvdQ inh – blocks Pseudomonas aeruginosa PvdQ acylase activity; purified PvdQ acylase, fluorescence plate reader; inhibition, % at 10 µM; hit rate 0.063% among 340,000; AID 488965; in the data active = inhibition above about 30%, passing the limit was not always enough; inconclusive = no clear call, values can overlap the other calls;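 also: 0% = vehicle neutral wells and 100% = reference inhibitor wells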
# dFosB activator – mouse delta FosB homodimer activation. P13346. purified delta FosB, TAMRA-CDK5 oligo fluorescence polarization; percent of positive-control signal above neutral wells. activation, % at 25 µM. hit rate 0.99% among 340,000;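 active = mean activation above about 17%, with every replicate also reaching it, limit read from the data, passing the limit was not always enough; inconclusive = only one of the two conditions met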
# DiI quench – quenches DiI-HDL fluorescence, an SR-BI assay artifact; hit rate 20% among 470; shares compounds with SR-BI DiI inh; cell-free DiI-HDL fluorescence quenching, 30 min; AC50, µM (doses to about 35 µM), inactives show at the top dose activity change, negative = quenching; AID 540326;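 active = quenching, a falling signal, with AC50 below a set limit tied to the top valid dose, actives reach about 32 µM in these data; inconclusive = no clear call, values can overlap the other calls; inactive = rising signal, and the rest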
# * = called active by the depositor; ? = inconclusive; . = not tested or not shown.
SMILES,SR-BI DiI inh,rRNA inh HTS,Xi reactivation,SR-BI uptake up,PvdQ inh,dFosB activator,DiI quench
Cc1ccc(NC(=O)c2cc(S(=O)(=O)N3CCOCC3)c(Br)s2)cc1,?,-6.7,0.0,-72.8,3.3,0.4,2.8%
CCN(CC)CCN(C(=O)c1ccc(S(=O)(=O)N2CCCC2)cc1)c1nc2cc(C)cc(C)c2s1,21.5,9.9,0.1,-21.5,-3.7,4.9,.
CN(C(=O)CN1C(=O)c2cc(Cl)c(Cl)cc2C1=O)C1CCS(=O)(=O)C1 (stereo not given),-25.5,13.9,0.0,25.5,-12.2,-1.1,.
CC(=O)c1ccc(NC(=O)CSc2nc(N3CCOCC3)nc(N3CCOCC3)n2)cc1,-12.2,11.8,-0.1,12.2,1.6,-9.6,.
COc1ccc(N(CC(=O)NC2CCCC2)C(=O)Cn2nnc(-c3ccc(OC)c(OC)c3)n2)cc1,80.0*,13.9,0.1,-80.0,-8.9,-8.7,-3.9%
COc1ccc(-n2sc3c(c2=S)-c2cc(OC)ccc2NC3(C)C)cc1,108.4*,.,.,-108.4,-1.2,5.2,2.53µM*
CC(C)c1ccc(NC(=O)c2sccc2-n2cccc2)cc1,100.8*,-1.8,0.0,-100.8,-3.2,0.4,2.3%
CC(=O)Nc1ccc(S(=O)(=O)n2cnc(C)c2)cc1,-3.6,.,.,3.6,-1.7,1.7,.
C=CCNC(=O)C1CC(=O)N(c2ccc(OCC(=O)Nc3cccc(OC)c3)cc2)C1 (stereo not given),.,.,.,.,-6.0,-3.8,.
COCCN(C(=O)COC(=O)c1ccccc1Nc1ccccc1)c1c(N)n(Cc2ccccc2)c(=O)[nH]c1=O,74.1*,2.2,0.1,-74.1,-9.1,-5.8,3.8%
CC(=O)Nc1ccc(S(=O)(=O)N2CCC(C(=O)NCCC(=O)NCc3ccccc3)CC2)cc1,119.4*,0.9,0.4,-119.4,-19.6,-5.7,-2.6%
CCC(=O)Nc1ccc2c(c1)OC[C@@H](C)N(C(=O)CC1CC1)C[C@H](C)[C@@H](OC)CN(C)C2=O,.,-0.9,0.6,.,.,.,.
CCC(C)C1/C=C\CC(NC(=O)OCC2c3ccccc3-c3ccccc32)CC(=O)N1Cc1ccccc1 (stereo not given),74.5*,.,.,-74.5,-12.7,-13.6,-2.4%
COc1cc(NC(=O)c2ccco2)c(OC)cc1NC(=O)Nc1ccc(Cl)cc1,100.0*,.,.,-100.0,-21.1,14.3,5.08µM*
COc1ccc(C(=O)N2CCN(c3ccc([N+](=O)[O-])c(NCCc4ccc(OC)c(OC)c4)c3)CC2)cc1,?,.,0.1,-74.5,-6.7,-4.6,3.0%
CSc1nccc(-c2sc(SC)c(C#N)c2-c2ccccc2)n1,84.2*,12.1,-0.1,-84.2,8.2,-4.7,-3.2%
CNc1cnn(-c2ccc(C)cc2)c(=O)c1Cl,-32.2,.,.,32.2,-6.2,3.7,.
CNC(=S)N1CCN(c2nc(-c3cccc(OC)c3)cs2)CC1,32.2,-19.2,0.2,-32.2,-1.7,-5.2,.
COc1ccc2c3c(n(C)c2c1)[C@@H](CO)N(Cc1ccc(F)cc1)CC31CN(C)C1,.,3.7,0.1,.,.,.,.
Cc1cc(Nc2ccccc2)nc(NCc2ccccc2)n1,3.6,-54.7,1.2,-3.6,2.4,4.2,.
COc1cccc(-c2csc(N3CCN(C(=S)Nc4cccc(C)c4)CC3)n2)c1,90.1*,-9.7,0.0,-90.1,-5.9,-15.0,-9.8%
CN1CCN(c2ccccc2NC(=O)c2ccc(-c3cccc([N+](=O)[O-])c3)o2)CC1,42.7,.,.,-42.7,20.3,2.6,.
CN(C(=O)c1ccc2c(c1)CCN2S(C)(=O)=O)c1ccccc1,20.0,12.3,0.0,-20.0,-14.6,2.6,-1.8%
COc1ccc(/C=C/C(=O)c2oc3ccc(F)cc3c2C)cc1,0.1,.,.,-0.1,-13.5,-16.1,.
CCOc1ccc(NC(=O)CN2CCN(CC(=O)Nc3ccc(F)cc3)CC2)cc1,53.0,.,.,-53.0,-15.6,-2.5,.
SMILES,SR-BI DiI inh,rRNA inh HTS,Xi reactivation,SR-BI uptake up,PvdQ inh,dFosB activator,DiI quench
CCOC(=O)N1CCN(C(=O)Cn2nc(C)n3nc(-c4ccc(OC)cc4)cc3c2=O)CC1,33.9,13.0,0.0,-33.9,7.6,-2.9,.
CN(C)C(=O)c1ccc(-n2nc(C(F)(F)F)c3c2CCCC3)cc1,82.7*,.,.,-82.7,-3.5,-1.2,-5.1%
O=C(c1cccc(Cl)c1)N1CCC2CC1c1cc(-c3ccccc3)ccc12 (stereo not given),13.0,7.1,0.2,-13.0,-15.4,-1.5,-5.2%
C[C@H](CO)N1C[C@H](C)[C@H](CN(C)Cc2ccc(C(=O)O)cc2)Oc2ccc(NC(=O)Nc3cccc4ccccc34)cc2CC1=O,.,-0.4,-0.1,.,.,.,.
CN1C(=O)OC(C)(CCc2ccccc2)C1(C)O (stereo not given),-9.1,.,.,9.1,-9.8,-3.3,.
Cc1cccc(NC(=O)NCC2CC2)c1,.,9.0,0.3,.,-13.9,-8.8,.
O=C(COc1ccccc1)Nc1ccccc1N1CCN(c2ccccc2)CC1,64.4,.,.,-64.4,-11.4,-5.9,.
CCOc1ccc2c(c1)-c1c(ssc1=S)C(C)(C)N2C(=O)c1ccco1,73.5*,.,0.2,-73.5,-9.8,-4.1,30.7µM*
O=C(Nc1cccc(Cl)c1Cl)c1ccco1,.,.,0.1,.,.,.,.
COc1ccc(N2C(=O)C3C(C2=O)C3(c2ccccc2)c2ccccc2)cc1 (stereo not given),22.4,-19.8*,0.1,-22.4,-7.4,-8.9,-0.1%
Cc1ccc(NC(=O)CSc2nnc([C@H](C)NC(=O)OC(C)(C)C)o2)c(C)c1,73.0*,-0.2,0.0,-73.0,12.2,-7.2,0.2%
COc1ccccc1CCNC(=O)c1nc(-c2cccs2)no1,-7.5,-13.1,0.5,7.5,-27.9,-3.5,.
C[C@@H]1CN([C@H](C)CO)C(=O)c2cc(-c3ccccc3)cnc2O[C@@H]1CN(C)C,.,3.6,-1.0,.,.,.,.
CCOc1ccc(NC(=O)CN2CCN(CC(=O)Nc3ccc(N(C)C)cc3)CC2)cc1,86.1*,13.3,0.0,-86.1,-13.1,-3.1,-12.7%
C[C@@H]1CN([C@@H](C)CO)C(=O)c2cc(NS(C)(=O)=O)ccc2O[C@H]1CN(C)Cc1ccccc1,.,1.5,-0.3,.,.,.,.
CCC/C(O)=C1\C(=O)CCCC1=NCCc1c(C)[nH]c2ccccc12,5.8,-7.3,0.2,-5.8,3.1,-1.7,.
CN(Cc1ccccc1N1CCCC1)C(=O)c1cc2cc(Cl)ccc2o1,70.3*,-19.1,0.3,-70.3,-5.7,-10.3,-9.3%
O=C(NNC(=O)c1cc(Br)ccc1O)c1csc(N2CCOCC2)n1,128.0*,.,.,-128.0,-12.5,-1.6,1µM*

# Source: PubChem (Broad Institute)
